Measured values as given in ChEMBL document CHEMBL1949664, “Epiminocyclohepta[b]indole analogs as 5-HT6 antagonists” (Bioorg Med Chem Lett, 2012).

Assays:
[1] = target: T1, 5-hydroxytryptamine receptor 6 (Homo sapiens, UniProt P50406); experiment: Displacement of [3H]LSD from human 5-HT6 serotonin receptor by scintillation proximity assay
Liver microsomes [2] = experiment: (§1) Stability in human liver microsomes assessed as compound remaining after 1 hr; type: ADME, Microsome; details: microsomes, 1 h
Procedure, shortened: (§2)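 Human liver microsomes; percent parent compound remaining after 1 h incubation.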

Liver microsomes [3] = experiment: (§3) Stability in rat liver microsomes assessed as compound remaining after 1 hr; type: ADME, Microsome; details: microsomes, 1 h
Procedure, shortened: (§4)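 Rat liver microsomes; percent parent compound remaining after 1 h incubation.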

Caco-2 [4] = experiment: (§5) Permeability from apical to basolateral side of human Caco2 cells; type: ADME, cell-based
Procedure, shortened: (§6)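 Caco-2 monolayers; apical-to-basolateral flux reported as ×10^-6 cm/s.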

[5] = target: T1, 5-hydroxytryptamine receptor 6; experiment: Agonist activity at human 5-HT6 serotonin receptor expressed in CHO-1 cells assessed as cAMP production relative to 5-hydroxytryptamine; type: functional, cell-based; set-up: concentration or dose not given beside the values
Caco-2 [6] = experiment: (§7) Efflux ratio of permeability from basolateral to apical side over apical to basolateral side in human Caco2 cells; type: ADME, cell-based
Rattus norvegicus [7] = experiment: Ex vivo 5-HT6 serotonin receptor occupancy in Sprague-Dawley rat brain at 30 mg/kg after 6 hrs using [125I][…] by autoradiography; type: functional
Procedure, shortened: (§8)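 Sprague Dawley rats dosed at 10, 30 or 90 mg/kg, brains taken at 6 or 24 h. Caudate putamen sections incubated with [125I]SB258585 alone (total) or plus methiothepin (non-specific); β-imager read-out. Two determinations per animal, 5 animals per dose group; specific binding expressed relative to vehicle controls.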

[8] = AUC (0 to infinity) in Sprague-Dawley rat at 10 mg/kg, po; type: ADME, organism-based; set-up: time infinity, dose 10 mg/kg, route oral; details: plasma
[9] = Ratio of drug level in brain to plasma in Sprague-Dawley rat at 10 mg/kg, po after 6 hrs; type: ADME, organism-based; set-up: dose 10 mg/kg, route oral; details: read-out: BPR
[10] = Clearance in Sprague-Dawley rat at 2 mg/kg, iv; type: ADME, organism-based; set-up: dose 2 mg/kg, route intravenous; details: in vivo
Rattus norvegicus [11] = experiment: Ex vivo 5-HT6 serotonin receptor occupancy in Sprague-Dawley rat brain at 30 mg/kg after 24 hrs using [125I][…] by autoradiography; type: functional; procedure, shortened: as §8
Rattus norvegicus [12] = experiment: Ex vivo 5-HT6 serotonin receptor occupancy in Sprague-Dawley rat brain at 90 mg/kg after 6 hrs using [125I][…] by autoradiography; type: functional; procedure, shortened: as §8
Rattus norvegicus [13] = experiment: Ex vivo 5-HT6 serotonin receptor occupancy in Sprague-Dawley rat brain at 10 mg/kg after 24 hrs using [125I][…] by autoradiography; type: functional; procedure, shortened: as §8
Rattus norvegicus [14] = experiment: Ex vivo 5-HT6 serotonin receptor occupancy in Sprague-Dawley rat brain at 10 mg/kg after 6 hrs using [125I][…] by autoradiography; type: functional; procedure, shortened: as §8
[15] = Cmax in Sprague-Dawley rat at 10 mg/kg, po; type: ADME, organism-based; set-up: dose 10 mg/kg, route oral; details: in vivo
[16] = Oral bioavailability in Sprague-Dawley rat at 2 mg/kg; type: ADME, organism-based; details: in vivo
[17] = Half life in Sprague-Dawley rat at 10 mg/kg, po; type: ADME, organism-based; set-up: dose 10 mg/kg, route oral; details: in vivo
Rattus norvegicus [18] = experiment: Ex vivo 5-HT6 serotonin receptor occupancy in Sprague-Dawley rat brain at 90 mg/kg after 24 hrs using [125I][…] by autoradiography; type: functional; procedure, shortened: as §8
[19] = Cmax (0 to 6 hrs) in Sprague-Dawley rat at 30 mg/kg, po; type: ADME, organism-based; set-up: dose 30 mg/kg, route oral; details: in vivo
[20] = Oral bioavailability in Sprague-Dawley rat at 10 mg/kg; type: ADME, organism-based; details: in vivo
[21] = Tmax in Sprague-Dawley rat at 10 mg/kg, po; type: ADME, organism-based; set-up: dose 10 mg/kg, route oral; details: in vivo
[22] = Volume of distribution at steady state in Sprague-Dawley rat at 2 mg/kg, iv; type: ADME, organism-based; set-up: dose 2 mg/kg, route intravenous; details: in vivo, read-out: Vdss
[23] = Tmax (0 to 6 hrs) in Sprague-Dawley rat at 30 mg/kg, po; type: ADME, organism-based; set-up: dose 30 mg/kg, route oral; details: in vivo
Rattus norvegicus [24] = species: Rattus norvegicus; experiment: Ex vivo 5-HT6 serotonin receptor occupancy in Sprague-Dawley rat brain after 6 hrs using [125I][…] by autoradiography; type: functional, organism-based; procedure, shortened: as §8
[25] = target: T1, 5-hydroxytryptamine receptor 6; experiment: Antagonist activity at human 5-HT6 serotonin receptor expressed in CHO-1 cells assessed as inhibition of 5-hydroxytryptamine-induced cAMP production; type: functional, cell-based
[26] = as §1; type: ADME, Microsome; details: liver microsomes, read-out: Stability; procedure, shortened: as §2
[27] = as §7; type: ADME, cell-based; details: caco-2
[28] = as §3; type: ADME, Microsome; details: liver microsomes, read-out: Stability; procedure, shortened: as §4
[29] = as §5; type: ADME, cell-based; details: caco-2, read-out: permeability; procedure, shortened: as §6

T1 sequence (P50406 whole entry): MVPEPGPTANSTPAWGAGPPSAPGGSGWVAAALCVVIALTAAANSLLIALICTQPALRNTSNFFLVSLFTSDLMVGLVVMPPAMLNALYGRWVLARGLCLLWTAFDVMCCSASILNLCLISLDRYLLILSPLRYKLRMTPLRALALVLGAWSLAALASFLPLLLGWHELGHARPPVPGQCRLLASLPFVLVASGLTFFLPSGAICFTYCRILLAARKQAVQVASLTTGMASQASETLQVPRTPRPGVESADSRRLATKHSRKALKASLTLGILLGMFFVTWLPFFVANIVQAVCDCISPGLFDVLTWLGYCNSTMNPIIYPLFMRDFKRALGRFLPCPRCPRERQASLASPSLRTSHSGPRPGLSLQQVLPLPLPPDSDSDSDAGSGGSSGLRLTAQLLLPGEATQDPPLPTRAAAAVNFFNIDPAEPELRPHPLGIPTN

Cn1ccc(S(=O)(=O)c2ccc3c(c2)c2c(n3C)CC3CCC2N3)n1 (stereo unspecified)
Ki [1]: 1010 nM

Cn1c2c(c3cccc(S(=O)(=O)c4ccccc4)c31)C1CCC(C2)N1 (racemic)
Ki [1]: 814 nM

Cn1c2c(c3ccc(S(=O)(=O)c4ccccc4)cc31)C1CCC(C2)N1 (racemic)
Ki [1]: 131 nM

CCN1C2CCC1c1c(n(C)c3ccc(S(=O)(=O)c4ccccc4)cc13)C2 (racemic)
Ki [1]: 91 nM

O=S(=O)(c1ccccc1)c1ccc2[nH]c3c(c2c1)C1CCC(C3)N1 (racemic)
Ki [1]: 54 nM

Cn1c2c(c3cc(S(=O)(=O)c4cccc(F)c4)ccc31)C1CCC(C2)N1 (racemic)
Ki [1]: 4.1 nM

Cn1c2c(c3cc(S(=O)(=O)c4ccncc4)ccc31)C1CCC(C2)N1 (racemic)
Ki [1]: > 10000 nM

Cn1c2c(c3cc(S(=O)(=O)n4cccc4)ccc31)C1CCC(C2)N1 (racemic)
Ki [1]: 32 nM

Cn1c2c(c3cc(S(=O)(=O)c4csc5ccccc45)ccc31)C1CCC(C2)N1 (single isomer, unassigned) [listing 1 of 2 here]
Stability (Liver microsomes [2]): 78% | Stability (Liver microsomes [3]): 80% | permeability (Caco-2 [4]): 15.7 ×10⁻⁶ cm/s

Cn1c2c(c3cc(S(=O)(=O)c4csc5ccccc45)ccc31)C1CCC(C2)N1 (single isomer, unassigned) [listing 2 of 2 here]
Activity [5]: < 15%

Cn1c2c(c3cc(S(=O)(=O)c4cccc(Cl)c4)ccc31)C1CCC(C2)N1 (single isomer, unassigned; (+)) [listing 1 of 2 here]
Stability (Liver microsomes [2]): 93% | Ratio (Caco-2 [6]): 4.4 | Stability (Liver microsomes [3]): 72% | permeability (Caco-2 [4]): 8.55 ×10⁻⁶ cm/s

Cn1c2c(c3cc(S(=O)(=O)c4cccc(C(F)(F)F)c4)ccc31)C1CCC(C2)N1 (single isomer, unassigned; (+)) [listing 1 of 2 here]
Stability (Liver microsomes [2]): 100% | Activity (Rattus norvegicus [7]): 76% | AUC(0-inf) [8]: 26700 ng·h/mL | Kp at 6 h [9]: 1.3 | clearance [10]: 5.7 mL/min/kg | Activity (Rattus norvegicus [11]): 74% | Activity (Rattus norvegicus [12]): 78% | Activity (Rattus norvegicus [13]): 48% | Activity (Rattus norvegicus [14]): 60% | Cmax [15]: 916 ng/mL | bioavailability [16]: 91% | half-life [17]: 10 h | Stability (Liver microsomes [3]): 79% | Activity (Rattus norvegicus [18]): 84% | Cmax [19]: 732 ng/mL | bioavailability [20]: 91% | permeability (Caco-2 [4]): 24.8 ×10⁻⁶ cm/s | Tmax [21]: 4 h | Vd [22]: 4.7 L/kg | Tmax [23]: 6 h

Cn1c2c(c3cc(S(=O)(=O)n4ccc5ccccc54)ccc31)C1CCC(C2)N1 (single isomer, unassigned; (+)) [listing 1 of 2 here]
Stability (Liver microsomes [2]): 96% | Stability (Liver microsomes [3]): 86% | Cmax [19]: 41 ng/mL | permeability (Caco-2 [4]): 12 ×10⁻⁶ cm/s | Tmax [23]: 6 h

Cn1c2c(c3cc(S(=O)(=O)c4c[nH]c5ccccc45)ccc31)C1CCC(C2)N1 (single isomer, unassigned; (+)) [listing 1 of 2 here]
Stability (Liver microsomes [2]): 86% | Stability (Liver microsomes [3]): 57% | permeability (Caco-2 [4]): 1.05 ×10⁻⁶ cm/s

Cn1c2c(c3cc(S(=O)(=O)c4ccc5[nH]ccc5c4)ccc31)C1CCC(C2)N1 (single isomer, unassigned; (+)) [listing 1 of 2 here]
Stability (Liver microsomes [2]): 99% | Stability (Liver microsomes [3]): 91%

Cn1c2c(c3cc(S(=O)(=O)c4c[nH]c5ccccc45)ccc31)C1CCC(C2)N1 (single isomer, unassigned; (+)) [listing 2 of 2 here]
Activity [5]: < 15%

Cn1c2c(c3cc(S(=O)(=O)c4ccc5[nH]ccc5c4)ccc31)C1CCC(C2)N1 (single isomer, unassigned; (+)) [listing 2 of 2 here]
Activity [5]: < 15%

Cn1c2c(c3cc(S(=O)(=O)c4cccc(C(F)(F)F)c4)ccc31)C1CCC(C2)N1 (single isomer, unassigned; (+)) [listing 2 of 2 here]
Activity [5]: < 15% | Activity (Rattus norvegicus [24]): Dose-dependent effect

Cn1c2c(c3cc(S(=O)(=O)c4cccc(Cl)c4)ccc31)C1CCC(C2)N1 (single isomer, unassigned; (+)) [listing 2 of 2 here]
Activity [5]: < 15% | Kb [25]: 4 nM

Cn1c2c(c3cc(S(=O)(=O)c4ccccc4)ccc31)C1CCC(C2)N1 (single isomer, unassigned; (+))
Activity [5]: < 15%

Cn1c2c(c3cc(S(=O)(=O)n4ccc5ccccc54)ccc31)C1CCC(C2)N1 (single isomer, unassigned; (+)) [listing 2 of 2 here]
Activity [5]: < 15%

Cn1c2c(c3cc(S(=O)(=O)c4cccc(Cl)c4)ccc31)C1CCC(C2)N1 (single isomer, unassigned; (-)) [listing 1 of 2 here]
remaining at 1 h [26]: 76% | efflux ratio [27]: 6 | remaining at 1 h [28]: 63% | Papp A→B [29]: 7.49 ×10⁻⁶ cm/s

Cn1c2c(c3cc(S(=O)(=O)c4cccc(C(F)(F)F)c4)ccc31)C1CCC(C2)N1 (single isomer, unassigned; (-)) [listing 1 of 2 here]
Stability (Liver microsomes [2]): 78% | remaining at 1 h [28]: 65% | Papp A→B [29]: 16.5 ×10⁻⁶ cm/s

Cn1c2c(c3cc(S(=O)(=O)n4ccc5ccccc54)ccc31)C1CCC(C2)N1 (single isomer, unassigned; (-)) [listing 1 of 2 here]
remaining at 1 h [26]: 82% | remaining at 1 h [28]: 88% | Papp A→B [29]: 15 ×10⁻⁶ cm/s

Cn1c2c(c3cc(S(=O)(=O)c4c[nH]c5ccccc45)ccc31)C1CCC(C2)N1 (single isomer, unassigned; (-)) [listing 1 of 2 here]
remaining at 1 h [26]: 72% | Stability (Liver microsomes [3]): 34% | permeability (Caco-2 [4]): 0.41 ×10⁻⁶ cm/s

Cn1c2c(c3cc(S(=O)(=O)c4ccc5[nH]ccc5c4)ccc31)C1CCC(C2)N1 (single isomer, unassigned; (-)) [listing 1 of 2 here]
remaining at 1 h [26]: 89% | remaining at 1 h [28]: 77% | Papp A→B [29]: 0.55 ×10⁻⁶ cm/s

Cn1c2c(c3cc(S(=O)(=O)c4csc5ccccc45)ccc31)C1CCC(C2)N1 (single isomer, unassigned; (-)) [listing 1 of 2 here]
Stability (Liver microsomes [2]): 52% | remaining at 1 h [28]: 67% | permeability (Caco-2 [4]): 0.24 ×10⁻⁶ cm/s

Cn1c2c(c3cc(S(=O)(=O)c4c[nH]c5ccccc45)ccc31)C1CCC(C2)N1 (single isomer, unassigned; (-)) [listing 2 of 2 here]
Activity [5]: < 15%

Cn1c2c(c3cc(S(=O)(=O)c4ccc5[nH]ccc5c4)ccc31)C1CCC(C2)N1 (single isomer, unassigned; (-)) [listing 2 of 2 here]
Activity [5]: < 15%

Cn1c2c(c3cc(S(=O)(=O)c4cccc(C(F)(F)F)c4)ccc31)C1CCC(C2)N1 (single isomer, unassigned; (-)) [listing 2 of 2 here]
Activity [5]: < 15%

Cn1c2c(c3cc(S(=O)(=O)c4cccc(Cl)c4)ccc31)C1CCC(C2)N1 (single isomer, unassigned; (-)) [listing 2 of 2 here]
Activity [5]: < 15% | Kb [25]: 3.5 nM

Cn1c2c(c3cc(S(=O)(=O)c4ccccc4)ccc31)C1CCC(C2)N1 (single isomer, unassigned; (-))
Activity [5]: < 15%

Cn1c2c(c3cc(S(=O)(=O)c4csc5ccccc45)ccc31)C1CCC(C2)N1 (single isomer, unassigned; (-)) [listing 2 of 2 here]
Activity [5]: < 15%

Cn1c2c(c3cc(S(=O)(=O)n4ccc5ccccc54)ccc31)C1CCC(C2)N1 (single isomer, unassigned; (-)) [listing 2 of 2 here]
Activity [5]: < 15%
